ChEMBL document CHEMBL1132201, “Potent inhibition of Grb2 SH2 domain binding by non-phosphate-containing ligands” (J Med Chem, 1999)
pIC50: −log10 of the molar value. Positions of bridges follow the written chain, without caps; N, C: chain ends. Non-standard residues stand in square brackets, D forms with d. Residues, ends and D or L forms follow the SMILES beside them. pY = N[C@@H](Cc1ccc(OP(=O)(O)O)cc1)C(=O)O

Legend:
[1] = target: T1, Growth factor receptor-bound protein 2 (Homo sapiens, UniProt P62993); test: Inhibition of Growth factor receptor bound protein 2 SH2 domain binding in plasmon resonance binding assay
T1 sequence (P62993 whole entry, the tested form may be a part): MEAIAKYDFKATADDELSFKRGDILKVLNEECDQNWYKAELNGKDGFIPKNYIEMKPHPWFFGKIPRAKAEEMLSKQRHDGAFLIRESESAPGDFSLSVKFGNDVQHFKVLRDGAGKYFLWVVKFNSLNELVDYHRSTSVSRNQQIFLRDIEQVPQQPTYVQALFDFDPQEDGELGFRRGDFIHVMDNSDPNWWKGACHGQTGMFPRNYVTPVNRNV
How it was run: (§1)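 Biotin-DDPSpYVNVQ (SHC phosphopeptide) immobilized on SA5 streptavidin chips at 2 nM. Equilibrium Ru was read 20 s after flow ended and compared with binding without inhibitor to derive IC50. Two experiments on separate chips.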

[2] = target: T1, Growth factor receptor-bound protein 2; test: (§2) Inhibition of Grb2 SH2 domain binding in MDA-MB-453 human breast carcinoma cell lysates
How it was run: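 Lysates of serum-treated MDA-MB-453 cells were made in 1% Triton X-100/PBS with 0.2 mM NaVO4 and incubated 30 min with compound. Grb2 was immunoprecipitated from 5 mg lysate with anti-Grb2 and protein A Sepharose. Proteins were resolved by 8–16% SDS-PAGE, and coprecipitated p185erbB-2 was detected by anti-phosphotyrosine Western blot. Single experiment, equal lysate amounts.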

[3] = target: T1, Growth factor receptor-bound protein 2; test: Inhibition of Grb2 SH2 domain binding
[4] = target: T1, Growth factor receptor-bound protein 2; test: Inhibition of Grb2 SH2 domain binding by surface plasmon resonance; how it was run: as §1
[5] = target: T1, Growth factor receptor-bound protein 2; test: as §2; settings: in the assay text read “cells” for “cell lysates”

SMILES	pIC50 [1]	pIC50 [2]	further results
CC(=O)N[C@@H](Cc1ccc(C(F)(F)P(=O)(O)O)cc1)C(=O)NC1(C(=O)N[C@@H](CC(N)=O)C(=O)NCCCc2cccc3ccccc23)CCCCC1	7.10	6.30	
NC(=O)C[C@H](NC(=O)C1(NC(=O)[C@H](Cc2ccc(CP(=O)(O)O)cc2)NC(=O)C(=O)O)CCCCC1)C(=O)NCCCc1cccc2ccccc12		6.30	
CC(=O)N[C@@H](Cc1ccc(OCC(=O)O)c(C(=O)O)c1)C(=O)NC1(C(=O)N[C@@H](CC(N)=O)C(=O)NCCCc2cccc3ccccc23)CCCCC1	5.17		
CC(=O)N[C@@H](Cc1ccc(OCC(=O)O)c(OCC(=O)O)c1)C(=O)NC1(C(=O)N[C@@H](CC(N)=O)C(=O)NCCCc2cccc3ccccc23)CCCCC1	< 4.00		
CC(C)[C@H](NC(=O)[C@H](CC(N)=O)NC(=O)[C@@H](NC(=O)[C@H](Cc1ccc(OP(=O)(O)O)cc1)NC(=O)[C@H](CO)NC(=O)[C@@H]1CCCN1C(=O)[C@H](CC(=O)O)NC(=O)[C@@H](N)CC(=O)O)C(C)C)C(=O)N[C@@H](CCC(N)=O)C(=O)O (H-DDPS[pY]VNVQ-OH)			pIC50 [3]: 5.89
CC(=O)N[C@@H](Cc1ccc(CP(=O)(O)O)cc1)C(=O)NC1(C(=O)N[C@@H](CC(N)=O)C(=O)NCCCc2cccc3ccccc23)CCCCC1	7.10	6.30	
NC(=O)C[C@H](NC(=O)C1(NC(=O)[C@H](Cc2ccc(OCC(=O)O)c(C(=O)O)c2)NC(=O)C(=O)O)CCCCC1)C(=O)NCCCc1cccc2ccccc12	5.89	6.30	
CC(=O)N[C@@H](Cc1ccc(OP(=O)(O)O)cc1)C(=O)NC1(C(=O)N[C@@H](CC(N)=O)C(=O)NCCCc2c(O)ccc3ccccc23)CCCCC1			pIC50 [3]: 7.96
CC[C@H](C)[C@@H]1NC(=O)[C@H](Cc2ccc(OP(=O)(O)O)cc2)NC(=O)[C@@H](NC(C)=O)CSSC[C@@H](C(N)=O)NC(=O)[C@H](CC(N)=O)NC1=O (Ac-C[pY]INC-NH2; disulfide 1-5)			pIC50 [3]: 6.43
CC(=O)N[C@@H](Cc1ccc(OP(=O)(O)O)cc1)C(=O)NC1(C(=O)N[C@@H](CC(N)=O)C(=O)NCCCc2cccc3ccccc23)CCCCC1			pIC50 [4]: 7.15
CC(=O)N[C@@H](Cc1ccc(O)cc1)C(=O)NC1(C(=O)N[C@@H](CC(N)=O)C(=O)NCCCc2cccc3ccccc23)CCCCC1			pIC50 [5]: < 4.30
